Source: PMC4113001 (Biochimica et biophysica acta, 2011)

Assays:
CRBPI [1] = target: T1, CRBPI (Rattus norvegicus, UniProt P02696); test: Fluorescence titration binding of retinoids to CRBPI; conditions: for affinity of CRBPI compared to CRBPII (fold stronger): ratio of Kd′ values CRBPII/CRBPI
T1 sequence (P02696 1-135): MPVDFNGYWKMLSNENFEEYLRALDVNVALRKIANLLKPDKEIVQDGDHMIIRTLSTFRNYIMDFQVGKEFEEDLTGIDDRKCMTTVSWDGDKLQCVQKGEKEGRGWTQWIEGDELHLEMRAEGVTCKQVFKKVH

CRBPI [2] = target: T1, CRBPI; format: binding; conditions: excitation spectra pre- and post-column
Summary of the method: (§1)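 Sephadex G-50 (fine) was equilibrated for several days in 20 mM KH2PO4, 100 mM KCl, pH 7.4. Small syringe columns were poured, a separate one for each protein–ligand pair. E. coli-expressed, FPLC-purified protein carried bound retinol. Excitation spectra of the complex were recorded before and after passage, with roughly equivalent free retinol in buffer as reference. Blanks were subtracted.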

CRBPII = target: T2, CRBPII (Rattus norvegicus, UniProt P06768); format: binding; conditions: excitation spectra pre- and post-column
T2 sequence (P06768 1-134): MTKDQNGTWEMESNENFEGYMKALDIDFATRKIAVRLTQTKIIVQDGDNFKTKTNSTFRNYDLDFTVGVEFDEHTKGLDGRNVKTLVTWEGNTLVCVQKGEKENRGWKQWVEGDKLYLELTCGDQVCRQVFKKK
Summary of the method: as §1

CRBPI and II = conditions: 19F NMR estimate; cited from earlier work

SMILES | CRBPI affinity for 9-cis-retinol relative to all-trans- and 13-cis-retinol (fold lower) (CRBPI [1]; ratio of Kd′ values) | affinity of CRBPI compared to CRBPII (fold stronger) (CRBPI [1]) | elution of complex with CRBPI through Sephadex G-50 (CRBPI [2]) | elution of complex with CRBPII through Sephadex G-50 (CRBPII) | Kd′ value of CRBPI relative to CRBPII (fold less) (CRBPI and II)
CC1=C(/C=C/C(C)=C\C=C\C(C)=C\CO)C(C)(C)CCC1 [9-cis-retinol] | ~ 3 fold | ~ 6 fold | eluted bound | eluted bound | 
CC1=C(/C=C/C(C)=C/C=C/C(C)=C/CO)C(C)(C)CCC1 [all-trans-retinol] |  | ~ 3 fold | bound | bound | 10–100 fold
